Assay outcomes as filed in PubChem.
This is a sample that favours compounds with a hit; in the whole collection about 4.1% have one here.
KCNQ1 act – human KCNQ1 channel potentiation or activation; CHO-K1 KCNQ1, thallium flux FluxOR fluorescence; active compounds read high; B-score at 10 µM; 310,000 compounds, 0.35% hits; AID 2648;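 active means fluorescence ratio B-score, a plate-corrected score, at least three library SD, with initial intensity B-score within 5 SD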
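System: Stable KCNQ1 CHO-K1 line | Incubation: 90 min dye loading and 20 min compound exposure, both at room temperature | Measure: Ratio B score | Medium: Assay buffer for compound exposure, DMSO matched across wells | Compound dosing: Single-concentration screen | Probe or stimulus: K+/Tl+ depolarizing stimulus | Measured by: Kinetic FluxOR fluorescence, 10 s baseline plus 110 s post-stimulus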
KCNQ1 block – human KCNQ1 channel inhibition. P51787. CHO-K1 KCNQ1, FluxOR thallium flux fluorescence; active compounds read high. B-score at 10 µM. 310,000 compounds, 1.3% hits;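 active means compounds whose thallium flux B-score, printed positive for inhibition, exceeds three library SD while starting fluorescence stays within three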;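 further: channel opened by potassium depolarization with thallium stimulus after 20 min compound exposure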
KCNK9 block – human KCNK9 channel inhibition; B-score at 10 µM; AID 488922; Q9NPC2; HEK293 KCNK9, FluxOR thallium flux fluorescence; active compounds read low; 310,000 compounds, 1.2% hits;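 active means ratio B-score over 3 SD below the library mean, with starting fluorescence within 5 SD of its mean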;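 further: negative B-score means less thallium flux so channel inhibition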
hERG rescue – compounds protecting human hERG from proarrhythmic drug block | 310,000 compounds, 0.51% hits | activation (rescue from dofetilide block), less the hit threshold, % at 10 µM | Q12809 | CHO-hERG, FluxOR thallium flux, dofetilide IC70 present;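 active means activation above the mean of controls blocked by dofetilide plus 5 SD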;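 further: thallium influx through hERG after potassium depolarization seen as dye fluorescence rise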
KCNK3 block – human KCNK3 channel inhibition, primary screen. AID 602410. B-score at 10 µM. CHO-KCNK3 thallium flux, FluxOR fluorescence; active compounds read low. 340,000 compounds, 0.84% hits;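 active means B-score under library mean minus 4 SD, starting fluorescence ratio at most library mean plus 5 SD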;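 further: more negative B-score means stronger inhibition of thallium flux through KCNK3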
Target sequence (O14649 whole entry, looked up): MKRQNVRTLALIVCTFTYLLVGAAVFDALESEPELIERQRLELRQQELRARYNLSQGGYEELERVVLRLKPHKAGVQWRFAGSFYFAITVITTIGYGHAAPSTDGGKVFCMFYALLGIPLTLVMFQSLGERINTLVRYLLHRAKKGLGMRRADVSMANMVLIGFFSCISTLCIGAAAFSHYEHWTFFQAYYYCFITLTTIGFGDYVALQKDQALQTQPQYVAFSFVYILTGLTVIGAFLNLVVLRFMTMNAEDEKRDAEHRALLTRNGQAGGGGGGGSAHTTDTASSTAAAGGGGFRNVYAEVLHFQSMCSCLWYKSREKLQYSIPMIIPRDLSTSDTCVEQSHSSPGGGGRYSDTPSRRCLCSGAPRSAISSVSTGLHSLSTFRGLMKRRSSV
Cl transport mod – modulates chloride dependent transport by human KCC2; KCC2 cells, thallium flux FluoZin-2 fluorescence; B-score of Tl+ flux slope (higher = more flux/activation; lower = inhibition) at 10 µM; 190,000 compounds, 2.2% hits; AID 1456;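 active means thallium flux slope and its plate-corrected score both differing from the plate sample mean at a set confidence after two filtering rounds, in either direction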;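 further: slope of fluorescence scaled to starting intensity during 10 to 20 s after thallium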
KCNK3 inh conf – confirmation of human KCNK3 two-pore domain potassium channel inhibitors | shares compounds with KCNK3 block | CHO-KCNK3 thallium flux, FluxOR fluorescence; 0% buffer, 100% carvedilol maximal block | ratio percent of control, % at 10 µM | 2,400 compounds, 99% hits | AID 651638;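 active means ratio percent of control, averaged over triplicates, above buffer control mean plus 5 SD, cut at about 64% in these data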;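 further: ratio is the fluorescence rise from min to max over baseline after thallium stimulus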
KCNK3 noninduced – activity in cells without induced KCNK3 expression; shares compounds with KCNK3 block; non-induced KCNK3 parental cells, FluxOR thallium flux; active compounds read low; thallium flux ratio (lower = more inhibition) at 10 µM; 2,400 compounds, 40% hits;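 active means thallium flux ratio, averaged over three wells, more than 5 SD below the buffer control mean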;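 further: host cells are CHO cells without KCNK3 induction; ratio is peak minus trough fluorescence over baseline then normalized to buffer controls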
An asterisk follows results filed as active; i = inactive; / = no result shown.

SMILES	KCNQ1 act	KCNQ1 block	KCNK9 block	hERG rescue	KCNK3 block	Cl transport mod	KCNK3 inh conf	KCNK3 noninduced
COc1ccc(-c2ccnc(SCC(=O)c3ccc(OC)c(OC)c3)n2)cc1	i	i	i	-5	i	0.83	/	/
CC1CC2(CCCCC2)Nc2c1ccc1ccccc21 (centres undefined)	i	i	i	-13	i	1.1	/	/
COC(=O)c1ccccc1NC(=O)N1CCN(c2ccc(F)cc2)CC1	i	i	i	-20	-11*	0.55	112*	i
CSc1ccc(CN(C)C(=O)COc2ccc(C(=O)c3ccccc3)cc2)cc1	i	i	i	-7	-9.4*	/	101*	i
Cc1ccc(NC(=S)N(Cc2ccco2)C(C)c2cccs2)c(Cl)c1 (centres undefined)	i	i	i	-13	-11*	-0.53	101*	i
O=c1oc2ccccc2c(Nc2ccccc2O)c1[N+](=O)[O-]	i	i	i	-4	i	-1.9	/	/
CC1(C)Cc2cccc(C(=O)NC3CCN(Cc4ccccc4)CC3)c2O1	i	i	i	-10	-8.8*	/	114*	i
Fc1ccc(CNc2nc(-c3ccco3)cc(C(F)(F)F)n2)cc1	i	i	i	-33	-9*	/	136*	0.13*
Cc1ccc(C2(c3ccccc3)NC(=O)N(CC(=O)NCc3ccco3)C2=O)cc1C (centres undefined)	/	/	/	/	i	/	/	/
CCCn1c(NC(=O)c2ccc(Br)cc2)nc2ccccc21	i	i	i	-7	i	1.1	/	/
CNc1ccc(Br)cc(C(=O)/C=C/c2ccc(Cl)cc2Cl)c1=O	i	10*	i	-18	-9.7*	/	117*	0.12*
O=[N+]([O-])c1ccc(O)c(-c2nc(-c3ccccc3)c(-c3cccs3)[nH]2)c1	i	i	i	-19	i	0.042	/	/
S=c1[nH]nc(-c2ccc3ccccc3n2)n1-c1ccc2ncccc2c1	i	i	i	-9	i	0.059	/	/
CN(C(=O)c1cccc(NC(=O)C2CCN(C(=O)OC(C)(C)C)CC2)c1)C1CCCCC1	/	/	/	/	i	/	/	/
CN1CCN(C2Cc3cc(F)ccc3Sc3ccc(Cl)cc32)CC1 (centres undefined)	i	i	i	-14	-10*	/	114*	i
CC1CN(S(=O)(=O)c2cc(C(=O)N(CCc3ccccc3)Cc3ccccc3)ccc2Cl)CC(C)O1 (centres undefined)	i	i	i	-16	-8.7*	/	85*	i
CCOc1ccccc1OCCCOc1ccc([N+](=O)[O-])cc1Cl	i	i	i	3	-9.8*	-1.9	110*	i
COc1cccc(NC(=O)CN2C(=O)COc3ccc(Cl)cc32)c1	i	i	i	-7	-9.8*	/	101*	i
COc1ccc(NC(=O)C2CCCN(C(=O)c3ccc(Cl)cc3)C2)cc1S(=O)(=O)N(C)C (centres undefined)	/	/	/	/	i	/	/	/
O=C(Nc1cccc(S(=O)(=O)NC2=NCCC2)c1)c1ccc(C(F)(F)F)cc1	/	/	/	/	i	/	/	/
CCn1nnc(NC(=O)COc2ccc(C3CCCCC3)cc2)n1	i	i	i	-15	-9.7*	-0.07	94*	0.16*
Cc1ccsc1C(=O)OC(C)C(=O)Nc1ccc(Cl)cn1 (centres undefined)	/	/	/	/	i	/	/	/
O=S(=O)(c1cccc(COc2ccc(Cl)cc2Cl)c1)N1CCOCC1	i	i	i	-14	-9.9*	/	122*	0.16*
CC(=O)C1=C(C)NC(SCC(=O)c2ccc(Cl)c(Cl)c2)=C(C#N)C1c1ccco1 (centres undefined)	i	i	-7.8*	-4	-11*	/	125*	0.16*
O=C(Nc1cccc(C(=O)N2CCCCC2)c1)C1CC1	/	/	/	/	i	/	/	/
SMILES	KCNQ1 act	KCNQ1 block	KCNK9 block	hERG rescue	KCNK3 block	Cl transport mod	KCNK3 inh conf	KCNK3 noninduced
COc1ccccc1C(C)Nc1nc(-c2cccnc2)nc2ccccc12 (centres undefined)	i	i	i	-16	-11*	/	125*	i
O=C(Nc1ccccc1N1CCOCC1)c1cccc(Oc2ccccc2)c1	i	i	i	-7	-9.6*	/	96*	i
Cc1nc(-c2cccc(NC(=O)c3cccs3)c2)cs1	i	i	i	-16	i	-1.3	/	/
CCOc1ccc2c(c1)c(N=NC(=N)N)c(O)n2C	i	i	i	-7	i	0.27	/	/
COc1ccc(C)cc1NC(=O)c1cccc(C(=O)Nc2cc(C)ccc2OC)c1	i	i	-8*	-7	-11*	/	106*	i
COc1cccc(CN2CCN(S(=O)(=O)c3ccc(Cl)s3)CC2)c1	i	i	i	-4	-9.2*	/	116*	0.13*
C(=N\N1CCN(C2c3ccccc3-c3ccccc32)CC1)/c1cccnc1	i	i	i	-9	-10*	-0.61	85*	i
Cc1cc(-c2nnc(SCC(=O)Nc3ccccc3)n2C)no1	i	i	i	-3	i	-0.56	/	/
FC(F)Sc1ccc(NC(=S)NC2CCCC2)cc1	i	i	i	-6	-11*	-0.36	113*	i
CCOC1C(=O)NC(=O)N1Cc1ccccc1 (centres undefined)	i	i	i	-5	-9.3*	/	81*	i
COc1ccc2[nH]c3c(N4CCC(O)(c5cccc(C(F)(F)F)c5)CC4)ncnc3c2c1	i	i	i	-16	-12*	-1.1	122*	0.15*
COc1ccc(NC(C)C(=O)Nc2ccc(C#N)cc2)cc1Cl (centres undefined)	i	i	i	-12	i	0.31	/	/
O=C(CN1C(=O)c2cccnc2Oc2ccc(Cl)cc21)N1CCOCC1	i	i	i	-6	i	/	/	/
CC1(C)CC(=O)C=C(Nc2ccc(Cl)c(Br)c2)C1	i	i	i	-4	-10*	/	114*	0.15*
COC(=O)C1=C(C)NC(C)=C(C(=O)OC)C1c1ccc(-c2cccc(Cl)c2Cl)o1	i	i	i	-7	i	0.062	/	/
O=C1c2cccc3cccc(c23)N1Cc1cccc(F)c1	i	i	i	-2	-14*	/	101*	i
CN1CCC(N(C)C(=O)c2ccc(Cl)c(S(=O)(=O)N3CCc4ccccc43)c2)CC1	/	/	/	/	i	/	/	/
O=c1[nH]c(-c2ccccc2F)nc2c1sc(=S)n2Cc1ccccc1	i	i	i	-9	i	0.3	/	/
Cc1cccc(N(C)S(=O)(=O)c2ccc3[nH]cc(C(=O)N4CCOCC4)c(=O)c3c2)c1	i	i	i	-7	i	1.3	/	/
